# In the library only some 4.3% were active in any assay of this set; here they are far more common.
# AHR act = human AHR activation | P35869 | AHR-responsive luciferase reporter cells, luminescence | 320,000 compounds, 2.5% hits | activation, % at 5 µM | AID 2796; in the data active = activation above about 47%;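 note: 0% = vehicle wells and 100% = reference agonist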
# SR-BI HDL uptake = inhibitors of mouse SR-BI mediated HDL lipid uptake | Q61009 | ldlA[mSR-BI] CHO cells, DiI-HDL uptake fluorescence, 3 h | inhibition, % at 12.5 µM | 320,000 compounds, 0.96% hits;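 active = mean replicate inhibition of at least 70% and a set share of replicates each scoring 70 or more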;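 note: 0% = median of neutral control wells and 100% = median of positive control wells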
# Target sequence (Q61009 whole entry, looked up): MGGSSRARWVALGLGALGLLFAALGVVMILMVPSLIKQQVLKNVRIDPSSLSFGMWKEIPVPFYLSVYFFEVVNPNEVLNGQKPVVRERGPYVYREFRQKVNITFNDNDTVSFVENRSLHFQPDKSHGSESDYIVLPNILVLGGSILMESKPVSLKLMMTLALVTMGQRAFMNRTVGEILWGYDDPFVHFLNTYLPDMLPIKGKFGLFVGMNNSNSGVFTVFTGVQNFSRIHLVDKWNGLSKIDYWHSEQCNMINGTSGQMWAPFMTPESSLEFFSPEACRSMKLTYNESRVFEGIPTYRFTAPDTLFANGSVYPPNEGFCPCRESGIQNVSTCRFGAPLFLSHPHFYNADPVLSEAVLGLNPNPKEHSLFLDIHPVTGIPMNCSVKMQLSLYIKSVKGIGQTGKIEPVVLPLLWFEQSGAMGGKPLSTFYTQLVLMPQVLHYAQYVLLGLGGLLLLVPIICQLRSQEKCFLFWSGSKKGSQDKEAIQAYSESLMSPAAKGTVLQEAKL
# Lipid droplet = modulators of hepatic lipid droplet formation | AML12 mouse hepatocytes, oleate lipid droplets, BODIPY imaging | inhibition, % at 6.5 µM | 240,000 compounds, 0.4% hits | AID 1656;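 active = lipid droplet intensity inhibited by at least 50%, with more than 500 cells counted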
#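 Assay system: AML12 hepatocytes (mouse) / Also added: 100 µM oleic acid challenge / Times: overnight treatment with compound plus oleate / Detection: high-content imaging of BODIPY-stained droplets and DAPI nuclei / Evaluation: % inhibition of lipid droplet signal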
# CR mimetic SO = caloric restriction mimetics inhibiting age-related superoxide in yeast; S. cerevisiae aged cells, superoxide DHE fluorescence; active compounds read low; superoxide response (% of plate mean), % at 10 µM; 330,000 compounds, 0.18% hits; AID 2690;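 active = superoxide response under a set limit, about three screen SD below normal, cut at about 65% in these data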;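 note: yeast aged for seven days with compound at 30 °C before DHE staining; 100% = average MFI of all compound-treated wells on the plate with controls excluded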
# SMARCA2 activ = increases SMARCA2 function in MMTV reporter cells; MG213 cells, MMTV-luciferase reporter, dexamethasone, overnight; 370,000 compounds, 1% hits; activation, % at 9.1 µM; in the data active = activation above about 7.8%;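 note: 0% = vehicle wells and 100% = reference activator wells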
# SR-BI DiI-HDL act = SR-BI HDL lipid transfer activation; CHO ldlA[mSR-BI] cells, DiI-HDL uptake fluorescence, 3 h; 100 = double the neutral-control signal; activation, % at 12.5 µM; 320,000 compounds, 0.096% hits; AID 504775;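 active = mean replicate activation of at least 60% and every replicate at or above 60%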;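 note: 0% = median plate neutral-control signal and 100% = twice that signal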
#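 material = CHO ldlA[mSR-BI] cells | medium = Ham's F12 with 0.5% BSA, HEPES 25 mM, pH 7.4 | reagent = fluorescent DiI-HDL, 10 µg/mL final | compound dosing = single-point compound dose | incubation = 3 h, 37 °C | measured by = bottom-read fluorescence, 550/595 nm | measure = HDL uptake via cellular fluorescence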
# Starred values were filed as active, the others as inactive; nt = no result given.
SMILES,AHR act,SR-BI HDL uptake,Lipid droplet,CR mimetic SO,SMARCA2 activ,SR-BI DiI-HDL act
COc1cc(C(=O)NCC2CCCO2)ccc1OCc1ccc(Cl)cc1Cl (configuration not stated),2,79*,nt,103,2,-79
O=C(Nc1ccc(F)cc1)c1cccnc1N1CCCCC1,3,1,11,102,2,-1
CC1(C)CC(=Cc2ccccc2[N+](=O)[O-])C(=O)c2ccccc21,nt,nt,nt,nt,7.9*,nt
Nn1c(SCCOc2ccccc2)nnc1-c1cccnc1,25,-7,9,98,-4,7
O=C(NCCCCC(NC(=O)c1ccccc1)C(=O)O)OCc1ccccc1 (configuration not stated),nt,nt,nt,nt,0,nt
CC(C)(C)c1cc(C(=O)N/N=C/c2ccc(-c3ccccc3[N+](=O)[O-])o2)n[nH]1,50*,32,-14,99,1,-32
N#Cc1c(SCC(=O)OCc2ccccc2)nsc1SCC(=O)OCc1ccccc1,5,7,29,98,-2,-7
COC(=O)[C@]12C[C@H](CC(=O)N3CCN(C(=O)C4CC4)CC3)C(=O)N(Cc3ccccc3)C1=C[C@H](C1CCCC1)O[C@@H]2C,nt,nt,nt,nt,0,nt
CN1C(=O)CC(C(=O)Nc2ccccc2F)SC1=Nc1ccc2c(c1)OCO2 (configuration not stated),2,73*,-5,98,-3,-73
O=C(NCCNc1ccc([N+](=O)[O-])cc1C(F)(F)F)c1ccccc1F,59*,43,nt,94,0,-43
C[C@H]1CN([C@@H](C)CO)C(=O)CCCn2cc(nn2)CO[C@@H]1CN(C)S(=O)(=O)c1cn(C)cn1,nt,nt,nt,nt,-3,nt
COc1cccc(CN2CCc3ccc(NC(=O)CCc4ccc(C)cc4)cc3C2)c1O,-1,64,6,102,-4,-64
N#CC(C#N)=CC1=C2OC(c3ccccc3)=CC(c3ccccc3)=C2CCC1,2,116*,nt,104,-3,-116
CCOC(=O)[C@@]12CCCC3=C1N(CCC3)C(=O)[C@H]2CC(=O)NCC12CC3CC(CC(C3)C1)C2,nt,nt,nt,nt,-1,nt
CC(Sc1ncnc2ccccc12)C(=O)Nc1ccc2c(c1)OCO2 (configuration not stated),51*,23,nt,99,0,-23
O=c1c2cc3cc(Cl)ccc3nc2ncn1CCc1c[nH]c2ccccc12,nt,nt,nt,nt,-4,nt
C[C@H]1COc2cc(Br)ccc2S(=O)(=O)N1Cc1cn(Cc2ccccc2)nn1,nt,nt,nt,nt,-1,nt
COc1ccccc1NC(=O)c1sc2nc(C)cc(C)c2c1N,50*,36,nt,78,4,-36
N/C(=N\OC(=O)c1ccc(F)cc1)c1ccccc1,60*,-28,nt,119,7,28
O=C(CSC1=Nc2ccccc2C2CC=NN12)Nc1ccc(F)c(F)c1F (configuration not stated),51*,31,nt,106,-3,-31
Cc1ccc(-c2nc(NC(=O)c3nn(C)cc3[N+](=O)[O-])sc2C)cc1C,-6,74*,7,93,-10,-74
Cc1ccc(C(=O)N/N=C\C=C\c2ccccc2[N+](=O)[O-])cn1,59*,32,-6,88,-1,-32
CC(C)=CC(=O)NCC1CCN(C(=O)C(=O)c2cc3ccccc3o2)CC1,nt,nt,nt,nt,-2,nt
CCOc1ccccc1/C=C/c1onc(C)c1S(=O)(=O)N1CCC(C(=O)N2CCCCCC2)CC1,0,92*,-40,98,-4,-92
O=C(Nc1cccc(-n2cnnn2)c1)c1ccc(C(F)(F)F)cc1,69*,25,nt,86,-4,-25
SMILES,AHR act,SR-BI HDL uptake,Lipid droplet,CR mimetic SO,SMARCA2 activ,SR-BI DiI-HDL act
CC(C)N(C(=O)[C@H]1C[C@H](CC(=O)NCc2ccco2)C(=O)N2CCc3c([nH]c4cc(CCC(=O)N(C)C)ccc34)[C@]12C)C(C)C,nt,5,nt,98,7.9*,-5
O=C(c1cccc(Br)c1)N1CCC(Oc2cccnc2)CC1,nt,nt,nt,nt,2,nt
Cc1nnc(NC(=O)c2oc3ccccc3c2C)s1,62*,6,-6,108,3,-6
CCC(C)(C)n1nnnc1C(c1cc2ccc(C)cc2[nH]c1=O)N(Cc1cccnc1)Cc1ccco1 (configuration not stated),1,2,62*,89,-3,-2
CCC(=O)Nc1ccc(/C(C)=N\NC(=O)c2ccc(C)s2)cc1,54*,16,nt,101,-1,-16
CNC(=O)/C(C#N)=C1\SC(Cc2ccc(F)cc2)C(=O)N1c1ccccc1C (configuration not stated),0,8,-41,85,-3,-8

# From PubChem BioAssay
